Results from paper PMC6467287 (Bioorganic & medicinal chemistry letters, 2018).
Values belong to the compound of their own block, whether it stands above or below them.

Experiments:
[1] = tested on: DUBs (decomposition of high molecular weight ubiquitinated proteins, HMW-Ub) in HEK 293T cell lysates; type: biochemical; settings: for DUB inhibitory activity, SAR statement in words: ring B amine modification; for stabilization of the HMW-Ub pool (in words): HEK 293T HA-Ub lysates, 37 °C; for increase of inhibitory potency (factor): relative to C4
[2] = tested on: trypsin; experiment: Trypsin-catalyzed hydrolysis of diarylcarbonates; type: biochemical
Method in brief: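 The diarylcarbonate served as substrate for trypsin. Hydrolysis velocity was measured across substrate concentrations, and Km and kcat were derived from the velocity versus substrate concentration plot.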

[3] = target: T1, SENP6 (Homo sapiens, UniProt Q9GZR1); experiment: SENP6-catalyzed deSUMOylation of RanGap; type: biochemical; settings: 30 min at room temperature with inhibitor
T1 sequence (Q9GZR1 628-1112): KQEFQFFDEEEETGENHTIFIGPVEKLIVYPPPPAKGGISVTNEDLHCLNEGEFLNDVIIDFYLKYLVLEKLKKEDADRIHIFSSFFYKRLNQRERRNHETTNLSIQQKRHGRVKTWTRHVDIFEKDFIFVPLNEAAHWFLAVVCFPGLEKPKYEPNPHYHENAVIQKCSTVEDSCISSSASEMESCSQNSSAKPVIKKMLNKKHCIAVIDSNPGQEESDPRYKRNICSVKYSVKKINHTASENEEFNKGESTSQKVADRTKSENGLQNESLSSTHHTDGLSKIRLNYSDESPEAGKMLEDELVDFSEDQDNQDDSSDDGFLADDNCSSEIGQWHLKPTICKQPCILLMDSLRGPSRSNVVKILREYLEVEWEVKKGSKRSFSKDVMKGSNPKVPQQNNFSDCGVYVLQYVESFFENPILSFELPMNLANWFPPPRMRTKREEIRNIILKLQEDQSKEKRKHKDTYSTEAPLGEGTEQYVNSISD
Method in brief: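 His6-tagged SENP6 catalytic domain (aa 628-1112, 200 nM) was preincubated with test compound for 30 min at room temperature. SUMOylated His6-RanGap1 catalytic domain (aa 418-588, 3 μM) was then added for 10 min at 37 °C. Reactions were quenched in Laemmli buffer, resolved by SDS-PAGE and blotted with anti-His6 antibody.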

[4] = target: USP9x (Homo sapiens, UniProt Q93008); experiment: Time-dependent inhibition of recombinant USP9x; type: biochemical; settings: read-out: kon of commercially available DUB inhibitors (range)
[5] = tested on: K562 leukemia cells; experiment: Effects on K562 leukemia cells; type: cell-based; settings: for accumulation of K48-linked HMW-Ub / Bcr-Abl level: 50 μM, 2 h; for Bcr-Abl level: anti-Abl immunoblot
Method in brief: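 K562 cells were treated with test compound (50 μM, 2 h) and immunoblotted for K48-linked ubiquitin and for Bcr-Abl (anti-Abl); Bcr-Abl was also tested over a dose range. For the bortezomib series, cells got test compound (50 μM) with or without bortezomib (6 μM) for 4 h. Lysates were sonicated in SDS before PAGE. Cell cycle was read by FACS, scoring G1 and sub-G1 (apoptotic) cells.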

[6] = tested on: endogenous K48-linked HMW ubiquitin pool in untransfected HEK 293T lysates; type: biochemical; settings: read-out: EC50 for stabilization of the endogenous K48-linked HMW ubiquitin pool
[7] = tested on: 26S proteasome (flux through the ubiquitin-proteasome system); experiment: G76VUb-GFP assay in HEK 293T cells; type: cell-based; settings: HEK 293T cells expressing G76VUb-GFP
[8] = tested on: MCF7 breast cancer cells; experiment: Effects on MCF7 cells; type: cell-based; settings: for cytotoxicity of C17 hydrolysis products: viability of MCF7 cells
[9] = target: DUBs (USP9x, USP19, USP7/8, USP28/15, UCHL5, UCHL3, UCHL1) in HEK 293T cell lysates (Homo sapiens, UniProt Q93009); experiment: HA-Ub-VS activity profiling of HEK 293T cell lysates; type: biochemical; settings: HEK 293T cell lysate
Method in brief: (§1)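 HEK 293T lysate (1.5 mg/ml) was treated with test compound (25 μM) or DMSO, then HA-Ub-VS (1.5 μM) was added, or both were added together. Timed aliquots were anti-HA blotted. For the dilution test, lysate (15 mg/ml) was preincubated with compound (250 μM) for 30 min, diluted tenfold, then given HA-Ub-VS (1.5 μM). USP7 was read by anti-USP7 blot as the probe-shifted band.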

[10] = tested on: DUBs (USP9x, USP19, USP7/8, USP28/15, UCHL5, UCHL3, UCHL1) in HEK 293T cell lysates; experiment: as above; type: biochemical
Method in brief: as §1

[11] = tested on: N/N=C/NCc1ccc(OC(=O)Oc2ccc3ccccc3c2)cc1; experiment: purified protein, by the assay type; settings: other: chymotrypsin; 37.0 °C
[12] = tested on: NCc1ccc(OC(=O)Oc2ccc3ccccc3c2)cc1; experiment: purified protein, by the assay type; settings: other: chymotrypsin; 37.0 °C

Chain of USP9x (Q93008 whole entry, species assumed): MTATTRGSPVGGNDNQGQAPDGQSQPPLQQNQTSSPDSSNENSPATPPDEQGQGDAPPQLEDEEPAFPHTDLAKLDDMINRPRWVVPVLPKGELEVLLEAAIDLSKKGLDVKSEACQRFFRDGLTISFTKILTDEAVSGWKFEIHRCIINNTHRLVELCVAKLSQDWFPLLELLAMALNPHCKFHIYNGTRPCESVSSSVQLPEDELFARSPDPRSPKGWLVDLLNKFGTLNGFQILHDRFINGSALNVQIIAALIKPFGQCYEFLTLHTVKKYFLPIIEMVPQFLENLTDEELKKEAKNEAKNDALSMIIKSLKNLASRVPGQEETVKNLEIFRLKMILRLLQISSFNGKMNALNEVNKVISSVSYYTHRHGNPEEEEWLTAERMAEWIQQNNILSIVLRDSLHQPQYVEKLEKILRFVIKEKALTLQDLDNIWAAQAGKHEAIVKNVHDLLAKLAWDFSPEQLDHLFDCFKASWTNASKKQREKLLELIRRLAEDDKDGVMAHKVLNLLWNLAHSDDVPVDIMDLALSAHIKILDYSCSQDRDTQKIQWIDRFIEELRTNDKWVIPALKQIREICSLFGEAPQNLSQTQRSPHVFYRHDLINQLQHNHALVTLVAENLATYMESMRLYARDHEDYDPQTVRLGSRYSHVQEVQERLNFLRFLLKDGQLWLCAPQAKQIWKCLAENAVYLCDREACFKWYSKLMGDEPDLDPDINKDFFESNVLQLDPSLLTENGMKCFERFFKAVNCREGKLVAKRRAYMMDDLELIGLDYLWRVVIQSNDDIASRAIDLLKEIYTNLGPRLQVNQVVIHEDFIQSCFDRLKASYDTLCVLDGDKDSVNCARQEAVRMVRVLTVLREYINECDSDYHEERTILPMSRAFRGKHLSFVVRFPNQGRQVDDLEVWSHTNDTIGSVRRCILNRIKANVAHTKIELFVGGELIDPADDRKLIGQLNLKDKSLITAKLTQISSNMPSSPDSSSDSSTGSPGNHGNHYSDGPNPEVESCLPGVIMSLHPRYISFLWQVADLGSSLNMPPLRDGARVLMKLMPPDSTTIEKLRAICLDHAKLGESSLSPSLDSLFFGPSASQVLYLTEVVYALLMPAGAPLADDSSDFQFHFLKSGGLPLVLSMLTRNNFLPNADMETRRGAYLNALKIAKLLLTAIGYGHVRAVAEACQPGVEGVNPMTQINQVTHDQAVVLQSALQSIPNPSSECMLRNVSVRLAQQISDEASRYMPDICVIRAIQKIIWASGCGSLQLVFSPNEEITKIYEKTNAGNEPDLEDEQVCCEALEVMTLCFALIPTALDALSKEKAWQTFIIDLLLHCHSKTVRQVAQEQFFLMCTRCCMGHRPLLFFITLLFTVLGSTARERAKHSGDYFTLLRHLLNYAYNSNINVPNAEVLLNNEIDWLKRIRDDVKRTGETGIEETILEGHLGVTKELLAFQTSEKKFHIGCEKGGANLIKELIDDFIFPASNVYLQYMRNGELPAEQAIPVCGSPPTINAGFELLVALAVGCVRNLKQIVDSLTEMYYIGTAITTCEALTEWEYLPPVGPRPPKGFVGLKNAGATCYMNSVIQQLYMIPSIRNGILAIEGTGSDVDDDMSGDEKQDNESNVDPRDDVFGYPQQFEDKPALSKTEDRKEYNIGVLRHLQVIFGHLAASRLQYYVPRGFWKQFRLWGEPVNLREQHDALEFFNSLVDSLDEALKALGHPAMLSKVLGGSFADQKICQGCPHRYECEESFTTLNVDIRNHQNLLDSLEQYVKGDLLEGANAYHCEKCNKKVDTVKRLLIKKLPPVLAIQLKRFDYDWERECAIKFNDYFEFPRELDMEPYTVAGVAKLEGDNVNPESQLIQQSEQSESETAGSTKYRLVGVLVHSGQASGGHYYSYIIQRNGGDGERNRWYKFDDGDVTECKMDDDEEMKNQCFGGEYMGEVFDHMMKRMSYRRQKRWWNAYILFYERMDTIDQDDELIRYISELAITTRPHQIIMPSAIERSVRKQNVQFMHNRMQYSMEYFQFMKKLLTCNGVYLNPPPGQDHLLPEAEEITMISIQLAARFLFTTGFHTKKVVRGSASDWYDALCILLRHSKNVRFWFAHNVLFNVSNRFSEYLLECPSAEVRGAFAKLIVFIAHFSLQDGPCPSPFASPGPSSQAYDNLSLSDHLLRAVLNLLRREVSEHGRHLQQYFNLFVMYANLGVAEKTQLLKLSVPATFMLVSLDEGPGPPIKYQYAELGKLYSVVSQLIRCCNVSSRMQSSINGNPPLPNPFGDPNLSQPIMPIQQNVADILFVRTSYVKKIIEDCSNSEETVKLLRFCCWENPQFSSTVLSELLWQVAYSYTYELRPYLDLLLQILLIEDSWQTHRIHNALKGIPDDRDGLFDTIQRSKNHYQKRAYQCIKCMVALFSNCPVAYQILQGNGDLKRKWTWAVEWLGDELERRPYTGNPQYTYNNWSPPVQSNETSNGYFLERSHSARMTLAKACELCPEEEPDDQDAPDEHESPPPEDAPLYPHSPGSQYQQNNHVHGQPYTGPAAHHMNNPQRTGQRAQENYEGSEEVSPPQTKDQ
Chain of DUBs (USP9x, USP19, USP7/8, USP28/15, UCHL5, UCHL3, UCHL1) in HEK 293T cell lysates (Homo sapiens, UniProt Q93009) (Q93009 whole entry): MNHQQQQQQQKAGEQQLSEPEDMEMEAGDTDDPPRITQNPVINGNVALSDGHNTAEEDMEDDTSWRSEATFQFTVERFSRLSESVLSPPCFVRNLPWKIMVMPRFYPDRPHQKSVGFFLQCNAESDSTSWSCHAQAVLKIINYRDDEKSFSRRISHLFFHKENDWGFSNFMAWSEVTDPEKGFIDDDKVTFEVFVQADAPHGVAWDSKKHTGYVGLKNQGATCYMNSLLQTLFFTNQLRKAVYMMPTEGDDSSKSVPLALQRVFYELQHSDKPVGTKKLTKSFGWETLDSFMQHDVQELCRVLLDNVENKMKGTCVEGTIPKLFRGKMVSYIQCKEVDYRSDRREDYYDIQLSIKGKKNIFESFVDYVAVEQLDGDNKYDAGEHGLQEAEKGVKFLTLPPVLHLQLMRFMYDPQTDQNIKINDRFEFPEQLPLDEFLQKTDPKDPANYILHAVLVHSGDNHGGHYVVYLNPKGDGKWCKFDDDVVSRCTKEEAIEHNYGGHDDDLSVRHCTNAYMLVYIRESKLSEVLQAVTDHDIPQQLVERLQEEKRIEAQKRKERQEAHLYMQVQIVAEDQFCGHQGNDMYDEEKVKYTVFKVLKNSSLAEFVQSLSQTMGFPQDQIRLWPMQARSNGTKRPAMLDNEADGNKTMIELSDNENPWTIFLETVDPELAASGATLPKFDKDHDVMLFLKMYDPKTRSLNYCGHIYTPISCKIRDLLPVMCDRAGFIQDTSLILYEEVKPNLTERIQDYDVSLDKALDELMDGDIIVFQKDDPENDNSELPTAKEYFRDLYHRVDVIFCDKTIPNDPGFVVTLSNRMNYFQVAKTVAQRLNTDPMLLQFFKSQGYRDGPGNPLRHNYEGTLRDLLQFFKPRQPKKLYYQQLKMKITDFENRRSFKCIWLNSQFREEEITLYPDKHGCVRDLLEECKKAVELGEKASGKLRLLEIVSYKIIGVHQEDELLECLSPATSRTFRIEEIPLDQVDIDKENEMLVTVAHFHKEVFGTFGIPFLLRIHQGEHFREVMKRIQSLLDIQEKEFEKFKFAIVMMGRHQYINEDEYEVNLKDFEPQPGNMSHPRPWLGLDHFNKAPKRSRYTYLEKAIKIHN

Compound: CC(C)(C)OC(=O)NCc1ccc(OC(=O)Oc2ccc(Cl)cc2)cc1 [C23]
DUB inhibitory activity, SAR statement in words [1]: Inhibitory activity was not recovered

inhibition of SENP6-catalyzed deSUMOylation of RanGap [3]: failed to inhibit
Compound: N/N=C/NCc1ccc(OC(=O)Oc2ccc3ccccc3c2)cc1 [C22]
kcat as substrate [2]: 0.001 s⁻¹
DUB inhibitory activity, SAR statement in words [1]: efficacious

kon [4]: 49 to 140 M⁻¹ s⁻¹
Compound: Cc1ccc(/C=C2\CNC/C(=C\c3ccc(C)cc3)C2=O)cc1 [NSC-632839]

Compound: Cc1cc(C(=O)CN2CCCC2)c(C)n1-c1ccc(F)cc1 [IU1, reference compound]
stabilization of the HMW-Ub pool (in words) [1]: little effect

Compound: NCc1ccc(OC(=O)Oc2cccc3ccccc23)cc1 [C18]
accumulation of K48-linked HMW-Ub [5]: caused the accumulation
Bcr-Abl level [5]: decrease
EC50 [6]: < 50 µM
GFP fluorescence in G76VUb-GFP assay [7]: failed to increase

Compound: CC(C)CNCc1ccc(OC(=O)Oc2ccc3ccccc3c2)cc1 [C21]
DUB inhibitory activity, SAR statement in words [1]: somewhat deleterious

Compound: CC(C)(C)OC(=O)NCc1ccc(OC(=O)Oc2ccc3ccccc3c2)cc1 [C19]
DUB inhibitory activity, SAR statement in words [1]: Inhibitory activity was not recovered

Compound: NCc1ccc(NC(=O)Oc2ccccc2)cc1 [C8]
stabilization of the HMW-Ub pool (in words) [1]: did not stabilize

Compound: CC(C)C[C@H](NC(=O)[C@H](Cc1ccccc1)NC(=O)c1cnccn1)B(O)O [bortezomib, reference compound]
stabilization of the HMW-Ub pool (in words) [1]: failed to stabilize
GFP fluorescence in G76VUb-GFP assay [7]: significantly increased

Compound: O=C(Oc1ccccc1)Oc1ccc(CNCc2ccc(Cl)cc2)cc1 [C5]
DUB inhibitory activity, SAR statement in words [1]: retained DUB inhibitory activity

Compound: CC(C)(C)CNCc1ccc(OC(=O)Oc2ccc3ccccc3c2)cc1 [C20]
DUB inhibitory activity, SAR statement in words [1]: Inhibitory activity was retained

accumulation of soluble HMW-Ub ([8]; MCF7 cells, 50 μM, 4 h): caused the accumulation
inhibition of USP7 (anti-USP7 immunoblot after HA-UbVS) [9]: inhibition of USP7 was confirmed
Compound: NCc1ccc(OC(=O)Oc2ccc3ccccc3c2)cc1 [C17]
accumulation of K48-linked HMW-Ub [5]: caused the accumulation
Bcr-Abl level [5]: decrease
G1 and apoptotic (sub G1) cells ([5]; 24 h incubation, FACS): dose-dependent increase
Bcr-Abl degradation in the presence of bortezomib ([5]; C17 50 μM, bortezomib 6 μM, 4 h): did not prevent
Mdm2 levels ([8]; MCF7 cells, 4 h): decreased
p21/WAF1 levels ([8]; MCF7 cells, 4 h): robust increase
p53 levels ([8]; MCF7 cells, 4 h): concomitant increase
cell viability ([8]; MCF7 cells, treated every 24 h, 72 h, Alamar Blue): cell viability decreased
kcat as substrate [2]: 0.02 s⁻¹
HA-Ub-VS labeling of DUB bands ([10]; compound (25 μM) and HA-Ub-VS (1.5 μM) added simultaneously): no inhibition of DUB labeling was observed
HA-Ub-VS labeling of DUB bands ([10]; lysate treated with compound (25 μM) followed by HA-Ub-VS (1.5 μM)): decreasing the labeling of all the bands
HA-Ub-VS labeling of DUB bands ([10]; pre-incubated with compound (250 μM) 30 min, diluted 10-fold before HA-Ub-VS): labeling was reduced
EC50 [6]: < 50 µM
GFP fluorescence in G76VUb-GFP assay [7]: failed to increase

Compound: NCc1ccc(O)cc1 [4-aminomethylphenol]
cytotoxicity of C17 hydrolysis products [8]: not cytotoxic

Compound: Oc1ccc2ccccc2c1 [2-naphthol]
cytotoxicity of C17 hydrolysis products [8]: not cytotoxic

inhibition of SENP6-catalyzed deSUMOylation of RanGap [3]: failed to inhibit
Compound: NCc1ccc(OC(=O)Oc2ccc(Cl)cc2)cc1 [C14]
accumulation of K48-linked HMW-Ub [5]: caused the accumulation
Bcr-Abl level [5]: decrease
increase of inhibitory potency (factor) [1]: approximately 10
EC50 [6]: < 50 µM
GFP fluorescence in G76VUb-GFP assay [7]: failed to increase

Compound: NCc1ccc(OC(=O)Nc2ccccc2)cc1 [C7]
stabilization of the HMW-Ub pool (in words) [1]: did not stabilize

Compound: CC(C)(C)OC(=O)NCc1ccc(OC(=O)Oc2ccccc2)cc1 [C3]
DUB inhibitory activity, SAR statement in words [1]: activity was lost

inhibition of SENP6-catalyzed deSUMOylation of RanGap [3]: failed to inhibit
Compound: NCc1ccc(OC(=O)Oc2ccc(Br)cc2)cc1 [C15]
accumulation of K48-linked HMW-Ub [5]: caused the accumulation
Bcr-Abl level [5]: decrease
increase of inhibitory potency (factor) [1]: approximately 10
EC50 [6]: < 50 µM
GFP fluorescence in G76VUb-GFP assay [7]: failed to increase

Compound: O=C1/C(=C/c2ccc([N+](=O)[O-])cc2)CS(=O)(=O)C/C1=C\c1ccc([N+](=O)[O-])cc1 [G5, G5 isopeptidase inhibitor 1, reference compound]
stabilization of the HMW-Ub pool (in words) [1]: stabilized
GFP fluorescence in G76VUb-GFP assay [7]: No significant increase

Compound: chymotrypsin (Bos taurus)
Km [11]: 1 µM
kcat [11]: 0.03 s⁻¹
Km [12]: 1 µM
kcat [12]: 0.03 s⁻¹
